# “And” between values parts separate entries of the source, which are not always exact repeats. Identical values can stand only once. Like-named read-outs stand apart in the source and are kept apart here.
# What was measured:
# [1] = molecular target: FL4 hERG1 channels (F557L) (Homo sapiens, UniProt Q12809, F557L); assay: Two-electrode voltage clamp, concatenated tetramer FL4 in Xenopus oocytes; format: cell-based; settings: 30 µM ICA, mean ± SEM
# How it was run: (§1)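 F557L/WT concatenated tetramers were expressed from 50 ng cRNA and recorded 4–8 d later by two-electrode voltage clamp in pH 7.6 HEPES bath, with and without test compound. V0.5act and z came from Boltzmann fits of tails at −70 mV after 4-s steps. Inactivation: 1 s at 40 mV, then 5 s at 30 to −140 mV, with Itail/(Vret−Erev) fitted. Fold increase in Itest at 20 mV over 1–30 µM was fitted logistically (EC50, nH).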
# WT4 hERG1 channels = WT4 hERG1 channels (Homo sapiens, UniProt Q12809); format: cell-based; settings: for fold increase in Itest (isochronal, 4 s): 10 µM ICA, stated for WT and WT4 together
# How it was run: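 WT4 tetramers (50 ng cRNA, 4–8 d) were studied by two-electrode voltage clamp in pH 7.6 bath, 2 mM KCl. Tests used 4-s steps, −70 to 50 mV, with tails at −70 mV and Boltzmann fits (V0.5act). Inactivation: 40 mV prepulse, then 5 s at 30 to −140 mV. Concentration-response of Itest at 20 mV or of Itail-max was fitted logistically (EC50, nH). Some Itail-Vret runs used 20 mM KCl bath.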
# WT hERG1 channels = WT hERG1 channels (Homo sapiens, UniProt Q12809); format: cell-based; settings: for fold increase in Itest (isochronal, 4 s): 10 µM ICA, stated for WT and WT4 together
# How it was run: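 Oocytes were injected with 10 ng cRNA for single WT subunits and recorded 1–3 d later by two-electrode voltage clamp. Bath (mM): 98 NaCl, 2 KCl, 1 CaCl2, 1 MgCl2, 5 HEPES, pH 7.6. Test compound was diluted from a 20 mM DMSO stock just before use. Itest was taken at the end of 4-s steps (−70 to 50 mV); tails at −70 mV were Boltzmann-fitted for V0.5act and z. Mean ± SEM, n = oocytes.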
# [2] = molecular target: WT3/FL1 hERG1 channels (F557L) (Homo sapiens, UniProt Q12809, F557L); assay: Two-electrode voltage clamp, concatenated tetramer WT3/FL1 in Xenopus oocytes; format: cell-based; settings: 30 µM ICA, mean ± SEM
# How it was run: as §1
# [3] = molecular target: FL1/WT1/FL2 hERG1 channels (F557L) (Homo sapiens, UniProt Q12809, F557L); format: cell-based
# How it was run: as §1
# [4] = molecular target: FL1/WT1/FL1/WT1 hERG1 channels (F557L) (Homo sapiens, UniProt Q12809, F557L); format: cell-based; settings: 30 µM ICA, mean ± SEM
# How it was run: as §1
# [5] = molecular target: FL1/WT3 hERG1 channels (F557L) (Homo sapiens, UniProt Q12809, F557L); assay: Two-electrode voltage clamp, concatenated tetramer FL1/WT3 in Xenopus oocytes; format: cell-based; settings: 30 µM ICA
# How it was run: as §1
# [6] = molecular target: FL2/WT2 hERG1 channels (F557L) (Homo sapiens, UniProt Q12809, F557L); assay: Two-electrode voltage clamp, concatenated tetramer FL2/WT2 in Xenopus oocytes; format: cell-based; settings: 30 µM ICA, mean ± SEM
# How it was run: as §1
# [7] = Limit of solubility in extracellular solution; format: physicochemical; settings: extracellular solution pH 7.6, diluted from 20-mM DMSO stock
# [8] = molecular target: LE1/WT1/LE2 hERG1 channels (L646E) (Homo sapiens, UniProt Q12809, L646E); format: cell-based; settings: 10 µM PD, mean ± SEM
# How it was run: (§2)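 Concatenated L646E/WT tetramers: 50 ng cRNA per oocyte, recorded 4–8 d later by two-electrode voltage clamp in pH 7.6 HEPES bath. Activation used 4-s steps, −70 to 50 mV, with Itail at −70 mV Boltzmann-fitted for V0.5act and z. Inactivation used 1 s at 40 mV, then 5 s at 30 to −140 mV; Itail/(Vret−Erev) was Boltzmann-fitted. Fold increase in Itail-max over 1–30 µM was fitted with a logistic equation (EC50, nH).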
# [9] = molecular target: WT3/LE1 hERG1 channels (L646E) (Homo sapiens, UniProt Q12809, L646E); assay: Two-electrode voltage clamp, concatenated tetramer WT3/LE1 in Xenopus oocytes; format: cell-based
# How it was run: as §2
# [10] = molecular target: LE1/WT3 hERG1 channels (L646E) (Homo sapiens, UniProt Q12809, L646E); assay: Two-electrode voltage clamp, concatenated tetramer LE1/WT3 in Xenopus oocytes; format: cell-based
# How it was run: as §2
# [11] = molecular target: LE4 hERG1 channels (L646E) (Homo sapiens, UniProt Q12809, L646E); assay: Two-electrode voltage clamp, concatenated tetramer LE4 in Xenopus oocytes; format: cell-based; settings: 10 µM PD, mean ± SEM
# How it was run: as §2
# [12] = molecular target: LE2/WT2 hERG1 channels (L646E) (Homo sapiens, UniProt Q12809, L646E); assay: Two-electrode voltage clamp, concatenated tetramer LE2/WT2 in Xenopus oocytes; format: cell-based; settings: 10 µM PD, mean ± SEM
# How it was run: as §2
# [13] = molecular target: LE1/WT1/LE1/WT1 hERG1 channels (L646E) (Homo sapiens, UniProt Q12809, L646E); format: cell-based; settings: 10 µM PD, mean ± SEM
# How it was run: as §2
smiles,measurement,setting,value
"O=C(Nc1ccc(Oc2ccccc2)cc1)c1cccc([N+](=O)[O-])c1 [ICA, 3-nitro-N-(4-phenoxyphenyl) benzamide]",V0.5act (half-point of channel activation),[1],−18.7 ± 1.0 mV
same,V0.5inact (V0.5 for C-type inactivation),[1],−98.8 ± 7.8 mV
same,z (equivalent charge) for activation,[1],3.60 ± 0.15
same,z for inactivation,[1],0.69 ± 0.04
same,"fold increase in Itest (isochronal, 4 s)",WT4 hERG1 channels; at 20 mV,20 fold
same,"fold increase in Itest (isochronal, 4 s)",WT4 hERG1 channels; at −30 mV,4 fold
same,effect on Itail at potentials more negative than −100 mV,"WT4 hERG1 channels; 30 µM ICA, WT4, bath solution containing 20 mM KCl",did not cause an increase in Itail
same,V0.5inact (V0.5 for C-type inactivation),"WT4 hERG1 channels; 30 µM ICA, WT4, mean ± SEM",57.8 ± 4.1 mV
same,z for inactivation,"WT4 hERG1 channels; 30 µM ICA, WT4, mean ± SEM",1.17 ± 0.05
same,nH (Hill coefficient) for increase in Itest at 20 mV,"WT4 hERG1 channels; ICA, WT4",1.7
same,"increase in current at Vt of 20 mV, WT4 channels compared with FL1/WT1/FL2 channels","WT4 hERG1 channels; ICA, ratio WT4 vs FL1/WT1/FL2",~13 fold
same,EC50,"WT4 hERG1 channels; read-out: EC50 for increase in Itest measured at 20 mV, ICA, WT4",9.1 µM
same,"fold increase in Itest (isochronal, 4 s)",WT hERG1 channels; at 20 mV,20 fold
same,"fold increase in Itest (isochronal, 4 s)",WT hERG1 channels; at −30 mV,4 fold
same,V0.5act (half-point of channel activation),[2],−36.7 ± 1.1 mV
same,V0.5inact (V0.5 for C-type inactivation),[2],49.9 ± 4.0 mV
same,z (equivalent charge) for activation,[2],3.57 ± 0.39
same,z for inactivation,[2],1.21 ± 0.03
same,V0.5act (half-point of channel activation),"[3]; 30 µM ICA, mean ± SEM",−19.5 ± 2.9 mV
same,V0.5inact (V0.5 for C-type inactivation),"[3]; 30 µM ICA, mean ± SEM",−72.5 ± 7.7 mV
same,z (equivalent charge) for activation,"[3]; 30 µM ICA, mean ± SEM",2.80 ± 0.22
same,z for inactivation,"[3]; 30 µM ICA, mean ± SEM",0.61 ± 0.05
same,shift in V0.5inact,"[3]; 30 µM ICA, n = 4",6.6 ± 1.6 mV
same,nH (Hill coefficient) for increase in Itest at 20 mV,[3]; ICA,2.0
same,EC50,"[3]; read-out: EC50 for increase in Itest measured at 20 mV, ICA",11.8 µM
same,V0.5act (half-point of channel activation),[4],−29.6 ± 1.6 mV
same,V0.5inact (V0.5 for C-type inactivation),[4],−33.7 ± 16.0 mV
same,z (equivalent charge) for activation,[4],3.00 ± 0.25
same,z for inactivation,[4],0.56 ± 0.03
same,V0.5act (half-point of channel activation),[5]; mean ± SEM,−34.5 ± 1.5 mV
same,V0.5inact (V0.5 for C-type inactivation),[5]; mean ± SEM,28.5 ± 6.0 mV
same,z (equivalent charge) for activation,[5]; mean ± SEM,4.06 ± 0.39
same,z for inactivation,[5]; mean ± SEM,0.95 ± 0.13
same,positive shift in V0.5inact,[5]; n = 4,70 ± 3 mV
same,V0.5act (half-point of channel activation),[6],−37.1 ± 0.4 mV
same,V0.5inact (V0.5 for C-type inactivation),[6],−22.4 ± 9.3 mV
same,z (equivalent charge) for activation,[6],3.88 ± 0.48
same,z for inactivation,[6],0.46 ± 0.01
same,limit of solubility,[7],0.03 mM
"O=C(O)c1ccccc1Nc1ccc(CCc2ccc(Cl)c(Cl)c2)cc1 [PD, 2-(4-[2-(3,4-dichloro-phenyl)-ethyl]-phenylamino)-benzoic acid]",V0.5act (half-point of channel activation),[8],−30.3 ± 1.4 mV
same,V0.5inact (V0.5 for C-type inactivation),[8],−47.7 ± 4.0 mV
same,z (equivalent charge) for activation,[8],3.55 ± 0.15
same,z for inactivation,[8],1.31 ± 0.08
same,increase in Itest measured at the end of 4-s pulses,"WT4 hERG1 channels; 10 µM PD, WT4",about twofold
same,increase in Itail,"WT4 hERG1 channels; 10 µM PD, WT4, Vret −140 mV after 1-s pulse to 40 mV",68%
same,V0.5act (half-point of channel activation),"WT4 hERG1 channels; 10 µM PD, WT4, mean ± SEM",−26.7 ± 1.0 mV
same,V0.5inact (V0.5 for C-type inactivation),"WT4 hERG1 channels; 10 µM PD, WT4, mean ± SEM",−39.4 ± 4.6 mV
same,z (equivalent charge) for activation,"WT4 hERG1 channels; 10 µM PD, WT4, mean ± SEM",3.07 ± 0.30
same,z for inactivation,"WT4 hERG1 channels; 10 µM PD, WT4, mean ± SEM",1.26 ± 0.17
same,increase in Itest measured at the end of 4-s pulses,"WT hERG1 channels; 10 µM PD, WT hERG1",about twofold
same,V0.5act (half-point of channel activation),"WT hERG1 channels; 10 µM PD, WT hERG1, mean ± SEM",−29.2 ± 14 mV
same,V0.5inact (V0.5 for C-type inactivation),"WT hERG1 channels; 10 µM PD, WT hERG1, mean ± SEM",−34.7 ± 4.2 mV
same,z (equivalent charge) for activation,"WT hERG1 channels; 10 µM PD, WT hERG1, mean ± SEM",3.07 ± 0.34
same,z for inactivation,"WT hERG1 channels; 10 µM PD, WT hERG1, mean ± SEM",1.19 ± 0.09
same,EC50,[9],4.8 µM
same,V0.5act (half-point of channel activation),"[9]; 10 µM PD, WT3/LE1, mean ± SEM",−27.1 ± 1.3 mV and −27.1 ± 1.29 mV
same,V0.5inact (V0.5 for C-type inactivation),"[9]; 10 µM PD, WT3/LE1, mean ± SEM",−33.5 ± 3.7 mV
same,z (equivalent charge) for activation,"[9]; 10 µM PD, WT3/LE1, mean ± SEM",3.44 ± 0.16
same,z for activation (Figure 6 legend),"[9]; 10 µM PD, WT3/LE1, mean ± SEM",3.44 ± 0.16
same,z for inactivation,"[9]; 10 µM PD, WT3/LE1, mean ± SEM",1.44 ± 0.19
same,nH (Hill coefficient) for fold increase in Itail-max,"[9]; PD, WT3/LE1",1.4
same,EC50,[10],4.6 µM
same,V0.5act (half-point of channel activation),"[10]; 10 µM PD, LE1/WT3, mean ± SEM",−30.1 ± 1.6 mV
same,V0.5inact (V0.5 for C-type inactivation),"[10]; 10 µM PD, LE1/WT3, mean ± SEM",−44.6 ± 2.7 mV
same,z (equivalent charge) for activation,"[10]; 10 µM PD, LE1/WT3, mean ± SEM",4.20 ± 0.07
same,z for activation (Figure 6 legend),"[10]; 10 µM PD, LE1/WT3, mean ± SEM",4.2 ± 0.07
same,z for inactivation,"[10]; 10 µM PD, LE1/WT3, mean ± SEM",1.24 ± 0.10
same,nH (Hill coefficient) for fold increase in Itail-max,"[10]; PD, LE1/WT3",1.1
same,V0.5act (half-point of channel activation),[11],−32.6 ± 1.2 mV
same,V0.5inact (V0.5 for C-type inactivation),[11],−43.6 ± 2.2 mV
same,z (equivalent charge) for activation,[11],3.55 ± 0.25
same,z for inactivation,[11],1.52 ± 0.05
same,V0.5act (half-point of channel activation),[12],−31.3 ± 1.0 mV
same,V0.5inact (V0.5 for C-type inactivation),[12],−45.5 ± 2.8 mV
same,z (equivalent charge) for activation,[12],3.94 ± 0.12
same,z for inactivation,[12],1.19 ± 0.08
same,V0.5act (half-point of channel activation),[13],−32.7 ± 0.8 mV
same,V0.5inact (V0.5 for C-type inactivation),[13],−43.3 ± 3.4 mV
same,z (equivalent charge) for activation,[13],3.45 ± 0.19
same,z for inactivation,[13],1.22 ± 0.07

# Reference: PMC3971662 (The Journal of General Physiology, 2014)
